Measured values taken from ChEMBL document CHEMBL1123129, “Hypolipidemic activity of indan-1,3-dione derivatives in rodents” (J Med Chem, 1985).

How the values were obtained:
[1] = target: Acetyl-CoA carboxylase 1 (Mus musculus) (UniProt Q5SWU9); assay: In Vitro evaluation for the CF1 liver enzyme activity on Acetyl-CoA carboxylase at concentration 200 uM
Procedure, shortened: (§1)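 Liver was taken from CF1 male mice and made into 10% homogenates, which were incubated with test compound at 50, 100 or 200 µM. Each enzyme was assayed by its literature method, and protein was measured by Lowry. N = 6. Activity is expressed as % of untreated control ± SD.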

[2] = target: T1, ATP-citrate synthase (Mus musculus) (UniProt Q91V92); assay: In Vitro evaluation for the CF1 liver enzyme activity on ATP-Citrate Lyase exchange at concentration 200 uM; procedure, shortened: as §1
T1 sequence (whole entry): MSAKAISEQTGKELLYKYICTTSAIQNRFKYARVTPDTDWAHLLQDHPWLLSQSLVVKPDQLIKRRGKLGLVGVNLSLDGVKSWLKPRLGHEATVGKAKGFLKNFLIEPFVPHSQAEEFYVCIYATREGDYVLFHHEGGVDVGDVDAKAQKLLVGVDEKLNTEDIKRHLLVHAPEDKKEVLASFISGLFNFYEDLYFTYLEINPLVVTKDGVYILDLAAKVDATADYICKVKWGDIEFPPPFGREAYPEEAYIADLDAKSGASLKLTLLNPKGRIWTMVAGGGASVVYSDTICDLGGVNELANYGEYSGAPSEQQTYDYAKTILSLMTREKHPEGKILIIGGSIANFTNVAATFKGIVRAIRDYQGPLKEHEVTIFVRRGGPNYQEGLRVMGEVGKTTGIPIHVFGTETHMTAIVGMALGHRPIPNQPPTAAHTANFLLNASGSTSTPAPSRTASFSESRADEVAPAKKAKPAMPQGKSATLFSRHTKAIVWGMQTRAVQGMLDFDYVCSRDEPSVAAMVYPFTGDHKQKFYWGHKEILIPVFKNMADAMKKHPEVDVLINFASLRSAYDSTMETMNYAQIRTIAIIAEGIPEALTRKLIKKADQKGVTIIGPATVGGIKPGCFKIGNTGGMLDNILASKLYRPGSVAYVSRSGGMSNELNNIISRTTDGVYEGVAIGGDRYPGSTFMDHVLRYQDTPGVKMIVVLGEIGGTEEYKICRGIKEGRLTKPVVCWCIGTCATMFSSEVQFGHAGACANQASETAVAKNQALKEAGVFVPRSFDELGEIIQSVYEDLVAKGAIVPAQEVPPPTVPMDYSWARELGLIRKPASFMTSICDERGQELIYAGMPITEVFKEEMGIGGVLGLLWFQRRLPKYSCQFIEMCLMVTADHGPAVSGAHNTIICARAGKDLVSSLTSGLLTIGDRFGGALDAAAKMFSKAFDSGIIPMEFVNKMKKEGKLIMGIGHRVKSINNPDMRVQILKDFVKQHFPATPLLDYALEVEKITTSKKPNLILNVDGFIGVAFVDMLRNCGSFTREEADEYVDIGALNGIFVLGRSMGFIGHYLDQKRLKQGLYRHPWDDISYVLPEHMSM

[3] = target: T1, ATP-citrate synthase (Mus musculus); assay: In Vivo effect for the hypolipidemic activity on ATP-Citrate Lyase in CF1 mice after 16 days of oral administration at a dose of 20 mg/kg; type: organism-based; parameters: dose 20 mg/kg
Procedure, shortened: (§2)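 CF1 male mice are dosed orally at 10–60 mg/kg per day for 16 days, with 1% CMC as the control vehicle. Liver is homogenized at 10% in 0.25 M sucrose + 0.001 M EDTA, pH 7.2. Enzymes are assayed by literature methods, with Lowry protein. Activity is given as % of control (X ± SD, N = 6), with p from Student's t test.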

[4] = organism: Mus musculus; assay: In Vitro evaluation for the CF1 liver enzyme activity on Acetyl-CoA carboxylase at concentration 50 uM; type: functional; procedure, shortened: as §1
[5] = target: T2, Sterol O-acyltransferase 1 (Mus musculus) (UniProt Q61263); assay: In Vitro evaluation for the CF1 liver enzyme activity on Acyl cholesterol acyltransferase at concentration 200 uM; type: functional, tissue-based; procedure, shortened: as §1
T2 sequence (whole entry): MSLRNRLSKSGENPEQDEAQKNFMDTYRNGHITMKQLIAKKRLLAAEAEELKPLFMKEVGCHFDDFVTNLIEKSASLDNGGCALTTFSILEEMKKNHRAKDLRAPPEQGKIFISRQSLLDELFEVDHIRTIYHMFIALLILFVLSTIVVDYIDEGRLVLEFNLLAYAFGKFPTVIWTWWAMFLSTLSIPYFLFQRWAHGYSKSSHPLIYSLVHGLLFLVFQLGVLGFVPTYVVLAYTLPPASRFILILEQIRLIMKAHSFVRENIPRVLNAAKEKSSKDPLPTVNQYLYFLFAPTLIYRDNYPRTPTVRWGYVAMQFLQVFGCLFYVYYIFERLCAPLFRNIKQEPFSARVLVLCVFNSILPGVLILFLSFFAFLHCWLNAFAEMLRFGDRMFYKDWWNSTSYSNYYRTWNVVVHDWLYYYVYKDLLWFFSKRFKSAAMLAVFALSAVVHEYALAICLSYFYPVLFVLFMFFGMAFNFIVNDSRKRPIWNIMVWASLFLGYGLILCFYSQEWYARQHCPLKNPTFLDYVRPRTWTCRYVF

[6] = system: Mus musculus; assay: In Vivo effect for the hypolipidemic activity on Acetyl-CoA carboxylase in CF1 mice after 16 days administered orally at a dose of 60 mg/kg; type: functional; conditions: route oral; procedure, shortened: as §2
[7] = system: Rattus norvegicus; assay: Compound was evaluated for the hypolipidemic activity at 20 mg/kg per day orally for 14 days on protein content in rat HDL; type: functional; conditions: route oral
Procedure, shortened: (§3)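 Male Sprague–Dawley rats (~300 g) were dosed orally each day. Blood was drawn from the abdominal vein. Lipoprotein fractions (chylomicron, VLDL, LDL, HDL) were separated by the Hatch–Lees and Havel methods. Each fraction was assayed for cholesterol, triglyceride (enzymatic kit), neutral lipids, phospholipids and Lowry protein. Values are % of 1% CMC vehicle control, N = 6.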

[8] = system: Rattus norvegicus; assay: Compound was evaluated for the hypolipidemic activity at 20 mg/kg per day orally for 14 days on protein content in rat LDL; type: functional; conditions: route oral; procedure, shortened: as §3
[9] = system: Rattus norvegicus; assay: Compound was evaluated for the hypolipidemic activity at 20 mg/kg per day orally for 14 days on protein content in rat small intestine.; type: functional; conditions: route oral
Procedure, shortened: (§4)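 Male Sprague–Dawley rats were dosed orally for 14 days. Liver, small intestine and a 24-h fecal collection were lipid-extracted. Extracts were assayed for cholesterol (modified Liebermann–Burchard), triglyceride (enzymatic kit), neutral lipids, phospholipids and protein. Values are % of 1% CMC vehicle control, mean ± SD, N = 6.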

[10] = system: Rattus norvegicus; assay: Compound was evaluated for the hypolipidemic activity at 20 mg/kg per day orally for 14 days on lipid content in rat feces.; type: functional; conditions: route oral; procedure, shortened: as §4
[11] = system: Rattus norvegicus; assay: Compound was evaluated for the hypolipidemic activity at 20 mg/kg per day orally for 14 days on lipid content in rat small intestine.; type: functional; conditions: route oral; procedure, shortened: as §4
[12] = system: Rattus norvegicus; assay: Compound was evaluated for the hypolipidemic activity at 20 mg/kg per day orally for 14 days on triglycerides content in rat LDL; type: functional; conditions: route oral; procedure, shortened: as §3
[13] = system: Rattus norvegicus; assay: Compound was evaluated for the hypolipidemic activity at 20 mg/kg per day orally for 14 days on triglycerides content in rat small intestine.; type: functional; conditions: route oral; procedure, shortened: as §4

Control [1]: 67%
Control [2]: 52%
Control [3]: 43%
Control [5]: 60%
SMILES: COc1ccc(C2C(=O)c3ccccc3C2=O)cc1 [ANISINDIONE]
Control [4]: 118%
Control [6]: 97%
Control [7]: 107%
Control [8]: 95%
Control [9]: 102%
Control [10]: 103%
Control [11]: 100%
Control [12]: 40%
Control [13]: 89%
